# Reference: ChEMBL document CHEMBL3102763, “Synthesis, radiosynthesis and first in vitro evaluation of novel PET-tracers for the dopamine transporter: [(11)C]IPCIT and [(18)F]FE@IPCIT” (Bioorg Med Chem, 2013)
# Legend:
# [1] = species: Homo sapiens; assay: Selectivity ratio of Ki for human NET to Ki for human DAT
# Method in brief: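 Ratio of Ki values from competition binding on human NET membranes ([3H]nisoxetine) and human DAT membranes ([3H]WIN 35,428). Both were measured in 100 mM NaCl, 50 mM Tris-HCl pH 7.4 with 2 h incubation and scintillation counting.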
# [2] = target: T1, Sodium-dependent serotonin transporter (Homo sapiens, UniProt P31645); assay: Displacement of [3H][…] from human SERT after 2 hrs by liquid scintillation counting analysis
# [3] = species: Homo sapiens; assay: Selectivity ratio of Ki for human SERT to Ki for human DAT
# Method in brief: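 Ratio of Ki values from competition binding on human SERT membranes ([3H]imipramine) and human DAT membranes ([3H]WIN 35,428). Both were measured in 100 mM NaCl, 50 mM Tris-HCl pH 7.4 with 2 h incubation and scintillation counting.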
# [4] = target: T2, Sodium-dependent dopamine transporter (Homo sapiens, UniProt Q01959); assay: Displacement of [3H]WIN35428 from human DAT after 2 hrs by liquid scintillation counting analysis
# Method in brief: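 Competition binding on human DAT membranes (12.7 µg protein/unit) in 100 mM NaCl, 50 mM Tris-HCl pH 7.4, with [3H]WIN 35,428 added as a 3 nM solution. Nonspecific binding defined with 10 µM GBR 12909. After 2 h incubation, bound label is pelleted at about 40,000g, washed twice with ice-cold buffer and counted by β-scintillation. IC50 and Ki come from competition plots, three assays each in triplicate.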
# [5] = Lipophilicity, log D of the compound; assay type: physicochemical; settings: octanol/water
# Method in brief: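 HPLC method on a short polymeric ODP-50 column, with toluene and triphenylene co-injected as standards of known logD and k'. A linear gradient runs from 10% MeOH/90% 25 mM phosphate buffer to 100% methanol over 9.4 min at 1.5 mL/min.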
# [6] = target: T3, Sodium-dependent noradrenaline transporter (Homo sapiens, UniProt P23975); assay: Displacement of [3H][…] from human NET after 2 hrs by liquid scintillation counting analysis
# [7] = target: T1, Sodium-dependent serotonin transporter; assay: Binding affinity to SERT (unknown origin)
# Method in brief: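 Human SERT membranes (9 µg protein/unit) in 100 mM NaCl, 50 mM Tris-HCl pH 7.4, with [3H]imipramine as radioligand. Run as the DAT competition assay: 2 h incubation, centrifugation at about 40,000g and β-scintillation counting. IC50 and Ki are derived from competition plots.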
# [8] = target: T3, Sodium-dependent noradrenaline transporter; assay: Binding affinity to NET (unknown origin)
# Method in brief: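 Human NET membranes (3 µg protein/unit) in 100 mM NaCl, 50 mM Tris-HCl pH 7.4, with [3H]nisoxetine as radioligand. Run as the DAT competition assay: 2 h incubation, centrifugation at about 40,000g and β-scintillation counting. IC50 and Ki are derived from competition plots.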
# [9] = target: T2, Sodium-dependent dopamine transporter; assay: Binding affinity to DAT (unknown origin)
# Method in brief: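 Competition binding on human DAT-expressing membranes (12.7 µg protein/unit) in 50 mM Tris-HCl, 100 mM NaCl, pH 7.4. The radioligand was ³H-WIN 35,428, added from a 3 nM solution. Non-specific binding was defined with 10 µM GBR 12909. After 2 h incubation, membranes were pelleted at about 40,000g and washed with ice-cold buffer, then counted by β-scintillation. IC50/Ki came from competition plots: three assays, each in triplicate.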
# [10] = Drug metabolism in human liver microsomes after 1 hr by radio-HPLC analysis relative to control; assay type: ADME; settings: read-out: Drug metabolism
# Method in brief: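 Pooled human liver microsomes are preincubated 5 min at 37 °C in pH 7.4 phosphate buffer with an NADPH-generating system. Formulated radiotracer (6 µL) is then added in 300 µL final volume, with ethanol at or below 2%. Incubations are quenched with one volume MeOH/ACN (10/1), vortexed and centrifuged. Supernatants are analysed by radio-HPLC for percent intact tracer.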
# [11] = test system: CES1b/CES1c/CES2; assay: Metabolic stability assessed as human CES1b/CES1c/CES2-mediated hydrolysis measuring compound remaining after 60 mins by radio-HPLC analysis; assay type: ADME; settings: human carboxylesterases CES1b, CES1c and CES2, read-out: Stability
# Method in brief: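 A 1/1/1 mixture (20 µL) of human CES1b, CES1c and CES2 (each 5 mg/mL) is diluted with 270 µL phosphate buffer pH 7.4. Radiotracer (6 µL) is incubated in it, quenched with MeOH/ACN (10/1) and centrifuged. Supernatants are analysed by radio-HPLC for percent intact tracer.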
# [12] = Metabolic stability in human plasma assessed as compound remaining after 1 hr by radio-HPLC analysis; assay type: ADME, cell-free; settings: read-out: Stability
# Method in brief: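 Radiotracer (10 µL) incubated in 500 µL pooled Li-heparin human plasma at 37 °C for up to 60 min, with ethanol kept at or below 2% final. Aliquots are quenched with one volume of ice-cold MeOH/ACN (10/1) and centrifuged (23,000g, 4 min, 5 °C). Supernatants are analysed by radio-HPLC for percent […].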
# T3 sequence (P23975 whole entry): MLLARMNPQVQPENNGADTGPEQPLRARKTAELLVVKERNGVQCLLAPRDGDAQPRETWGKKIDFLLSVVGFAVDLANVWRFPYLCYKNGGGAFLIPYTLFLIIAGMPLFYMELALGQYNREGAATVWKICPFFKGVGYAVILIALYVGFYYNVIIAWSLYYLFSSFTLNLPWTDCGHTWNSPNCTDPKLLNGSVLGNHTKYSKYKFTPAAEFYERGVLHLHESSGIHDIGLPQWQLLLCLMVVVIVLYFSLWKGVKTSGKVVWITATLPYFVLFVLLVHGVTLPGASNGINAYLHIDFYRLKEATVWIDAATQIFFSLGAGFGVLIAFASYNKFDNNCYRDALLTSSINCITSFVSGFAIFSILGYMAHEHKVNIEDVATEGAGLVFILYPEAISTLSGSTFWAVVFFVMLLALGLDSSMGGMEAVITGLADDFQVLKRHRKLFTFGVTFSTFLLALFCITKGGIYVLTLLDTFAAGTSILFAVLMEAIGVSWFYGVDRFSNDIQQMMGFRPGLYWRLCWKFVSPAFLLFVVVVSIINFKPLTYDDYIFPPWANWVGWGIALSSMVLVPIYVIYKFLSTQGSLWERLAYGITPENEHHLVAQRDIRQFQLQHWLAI
# T2 sequence (Q01959 whole entry): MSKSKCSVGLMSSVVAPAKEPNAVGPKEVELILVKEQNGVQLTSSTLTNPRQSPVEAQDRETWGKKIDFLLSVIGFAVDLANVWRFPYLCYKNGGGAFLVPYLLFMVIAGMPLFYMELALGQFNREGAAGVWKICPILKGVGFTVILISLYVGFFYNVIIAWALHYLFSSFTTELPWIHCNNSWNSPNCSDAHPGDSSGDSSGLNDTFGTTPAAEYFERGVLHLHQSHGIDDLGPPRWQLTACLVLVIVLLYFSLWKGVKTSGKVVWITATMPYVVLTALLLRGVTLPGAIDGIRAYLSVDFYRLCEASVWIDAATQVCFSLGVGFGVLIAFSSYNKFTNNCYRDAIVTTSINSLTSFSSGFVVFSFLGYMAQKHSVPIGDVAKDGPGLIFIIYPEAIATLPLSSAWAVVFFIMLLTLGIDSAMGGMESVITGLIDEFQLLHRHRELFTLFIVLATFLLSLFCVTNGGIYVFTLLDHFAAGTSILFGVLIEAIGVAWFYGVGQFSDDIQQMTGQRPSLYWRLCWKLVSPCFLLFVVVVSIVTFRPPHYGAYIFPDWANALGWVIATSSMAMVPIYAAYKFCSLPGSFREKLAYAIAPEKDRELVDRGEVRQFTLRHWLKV
# T1 sequence (P31645 whole entry): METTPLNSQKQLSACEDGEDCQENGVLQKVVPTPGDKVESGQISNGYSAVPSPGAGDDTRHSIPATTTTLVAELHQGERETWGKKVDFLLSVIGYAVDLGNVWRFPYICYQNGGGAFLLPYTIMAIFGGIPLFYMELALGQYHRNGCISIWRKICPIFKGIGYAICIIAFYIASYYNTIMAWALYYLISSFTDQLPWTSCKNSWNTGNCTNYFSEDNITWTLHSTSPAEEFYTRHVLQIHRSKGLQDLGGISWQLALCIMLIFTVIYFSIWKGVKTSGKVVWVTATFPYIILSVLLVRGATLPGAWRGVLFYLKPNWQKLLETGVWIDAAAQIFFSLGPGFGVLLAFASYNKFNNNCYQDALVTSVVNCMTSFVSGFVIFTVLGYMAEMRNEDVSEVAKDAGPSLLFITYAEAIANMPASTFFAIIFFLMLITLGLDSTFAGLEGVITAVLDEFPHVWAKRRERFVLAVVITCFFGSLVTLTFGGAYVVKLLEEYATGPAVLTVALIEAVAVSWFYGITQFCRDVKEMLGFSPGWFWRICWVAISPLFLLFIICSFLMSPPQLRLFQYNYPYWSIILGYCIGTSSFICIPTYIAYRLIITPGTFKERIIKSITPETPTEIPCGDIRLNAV
SMILES,Ratio Ki [1],Ki [2] [nM],Ratio Ki [3],Ki [4] [nM],logD [5],Ki [6] [nM],Ki [7] [nM],Ki [8] [nM],Ki [9] [nM],metabolised at 1 h [10] [%],remaining at 1 h [11] [%],remaining at 1 h [12] [%]
O=C(OCCF)[C@H]1[C@@H](c2ccc(I)cc2)C[C@@H]2CC[C@H]1N2C/C=C/I,115,2.4,1.8,1.33,5.39,153,–,–,–,–,–,–
COC(=O)[C@H]1[C@@H](c2ccc(C)cc2)C[C@@H]2CC[C@H]1N2C/C=C/I,–,–,–,–,–,–,500,> 1000,–,–,–,–
COC(=O)[C@H]1[C@@H](c2ccc(I)cc2)C[C@@H]2CC[C@H]1N2C,–,–,–,–,–,–,29.2,32.8,6.34,–,–,–
O=C(OCC[18F])[C@H]1[C@@H](c2ccc(I)cc2)C[C@@H]2CC[C@H]1N2C/C=C/I,–,–,–,–,–,–,–,–,–,71.6,92,100
COC(=O)[C@H]1[C@@H](c2ccc(I)cc2)C[C@@H]2CC[C@H]1N2C/C=C/I,11,1.5,–,1.72,5.29,20,–,–,–,46.4,92,100
O=C(O)[C@H]1[C@@H](c2ccc(I)cc2)C[C@@H]2CC[C@H]1N2C/C=C/I,–,71.4,–,37,0.8,785,–,–,–,–,–,–
